Experimental data: publication PMC2901992 (Bioorganic & medicinal chemistry letters, 2010)
Read-outs that look alike come from different tables or passages of the source.

Legend:
Bcr-Abl (wt) = Bcr-Abl (wt) (Homo sapiens, UniProt P00519+P11274); assay: Cellular antiproliferative activity on wtBcr-Abl-Ba/F3; assay type: cell-based; details: for Selectivity for Bcr-Abl dependent cellular growth: versus parental Ba/F3 cytotoxicity
panel of 442 kinases [1] = assay: KINOMEscan kinase selectivity profiling; assay type: binding; details: 10 μM
Bcr-Abl (T315I) = Bcr-Abl (T315I) (Homo sapiens, UniProt P00519+P11274, T315I); assay: Cellular antiproliferative activity on mutant Bcr-Abl-T315I-Ba/F3; assay type: cell-based; details: for Fold improvement relative to 3 against T315I mutant Bcr-Abl: relative to compound 3; for EC50: read-out: EC50 against T315I mutant
Procedure, shortened: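 Ba/F3 cells transformed with wild-type or T315I Bcr-Abl were tested for antiproliferative activity, with parental Ba/F3 cells tested alongside. The value is an EC50 from the cellular assay.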

panel of 442 kinases [2] = details: cited from earlier work
[3] = carbonyl group at the 6-position

For `CCN1CCN(Cc2ccc(NC(=O)c3ccc(C)c(C#Cc4cccnc4)c3)cc2C(F)(F)F)CC1` [Compound 3], the “Selectivity for Bcr-Abl dependent cellular growth” value (Bcr-Abl (wt)) was “up to 1000 fold”, the “Number of kinases with ambit score of less than 10% of the DMSO control” value (panel of 442 kinases [1]; panel of 442 kinases) was 193 kinases and the “Selectivity score S10” value (panel of 442 kinases [1]; panel of 442 kinases) was 0.427.

For `CCN1CCN(Cc2ccc(NC(=O)c3ccc(C)c(C#Cc4ccc(NC(C)=O)nc4)c3)cc2C(F)(F)F)CC1` [Compound 4], the “Fold improvement relative to 3 against T315I mutant Bcr-Abl” value (Bcr-Abl (T315I)) was ~8 fold.

With `CCN1CCN(Cc2ccc(NC(=O)c3ccc(C)c(C#Cc4ccc(NC(=O)C5CC5)nc4)c3)cc2C(F)(F)F)CC1` [Compound 5] the “Fold improvement relative to 3 against T315I mutant Bcr-Abl” value (Bcr-Abl (T315I)) was ~8 fold.

For `CCN1CCN(Cc2ccc(NC(=O)c3ccc(C)c(C#Cc4ccc(C(=O)NC)nc4)c3)cc2C(F)(F)F)CC1` [Compound 6], the “Fold less potent EC50 against wild-type Bcr-Abl” value (Bcr-Abl (wt); [3]) was 6 fold and the “Fold less potent EC50 against T315I Bcr-Abl” value (Bcr-Abl (T315I); [3]) was 6 fold.

For `CCN1CCN(Cc2ccc(NC(=O)c3ccc(C)c(C#Cc4cnc5[nH]ccc5c4)c3)cc2C(F)(F)F)CC1` [Compound 12], the “Selectivity for Bcr-Abl dependent cellular growth” value (Bcr-Abl (wt)) was “up to 1000 fold”, the EC50 (Bcr-Abl (T315I)) was < 100 nM and the “Number of kinases with ambit score of less than 10% of the DMSO control” value (panel of 442 kinases [1]; panel of 442 kinases) was 203 kinases. For the same molecule, the “Ambit score of kinase hits (% of the DMSO control)” value (panel of 442 kinases [1]; hits: ABL, ARG, BLK, PITSLRE, CRIK, FMS/CSFR, DDR1, EphA8, FGFR4, HPK1, JNK2, KIT, LOK, LYN, GCK, MUSK, MYO3B, p38α, p38β, PDGFRα, PDGFRβ, RET, RIPK1, SRC, TAO1, TAO2, TAO3, TIE2) was < 0.1%.

In the case of `CCN1CCN(Cc2ccc(NC(=O)c3ccc(C)c(C#Cc4cnc5[nH]cnc5c4)c3)cc2C(F)(F)F)CC1` [Compound 14], the EC50 (Bcr-Abl (T315I)) is reported as < 100 nM.

For `CCN1CCN(Cc2ccc(NC(=O)c3cccc(-c4ccc5nc(NC(=O)C6CC6)sc5n4)c3)cc2C(F)(F)F)CC1` [HG-7-85-01], the “Selectivity score S10” value (panel of 442 kinases [2]) is listed as 0.056.
